Data set [1] deals with P388. Description: Inhibition of DNA synthesis was measured as the concentration required to cause 50% reduction (in 1h) in methyl [3H]thymidine incorporation into acid precipitable material using P388 cells. It is filed as functional. The following applies: Mus musculus, read-out: ID50 (the source's name). Summed up: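 P388 cells were exposed for 1 h. IC50 (µM) was taken as 50% reduction of methyl-[3H]thymidine (DNA) or 2-[14C]uridine (RNA) incorporation into acid-precipitable material. The ratio is IC50 DNA divided by IC50 RNA.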
On the technique in general: Incorporation of labelled thymidine or its analogues reports DNA synthesis.

The species entered for data set [2] is Mus musculus. The experiment in a line: Antitumor activity against B16 melanoma in terms of percentage increase in life span in mice after 65 days. It is filed as functional.
Data set [3] deals with Mus musculus. Description: In vivo antitumor activity was determined against P388 leukemia mice as number of mice survived after administration of 300 ug/Kg dose of compound; Value represented as no of survivors/ treated = 0/8. Format: functional.
In data set [4] the test system is Mus musculus. Description: Antitumor activity against P388 leukemia cells in terms of median survival time of mice at an optimal dose of 300 ug/kg administered ip. It is filed as functional.
In data set [5] the test system is Mus musculus. The experiment in a line: In vivo antitumor activity was determined against B16 melanoma mice as number of mice survived after administration of 250 ug/Kg dose of compound; Value represented as no of survivors/ treated = 2/9. It is filed as functional.
Data set [6] is filed under the species Mus musculus. Description: Dose providing an increase in the life span of 45% over control in P388 tumor bearing mice. Format: functional. Particulars: read-out: MED. Summed up:
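MED is the ip dose in mg/kg, given on days 1, 5 and 9 starting 1 day after implantation, that gives a 45% increase in life span over control in P388-bearing mice. It was derived from plotted log-dose response data.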

Data set [7] deals with Mus musculus. The experiment in a line: Antitumor activity against B16 melanoma in terms of median survival time of mice at an optimal dose of 250 ug/kg administered ip. Format: functional.
Data set [8] relates to CCRF-CEM. The experiment in a line: Inhibitory dose required for the inhibition of human lymphoblastic leukemia cells(CCRF-CEM). It is filed as functional. Particulars: read-out: ID50 (the source's name).
For data set [9], the system named is P388. The experiment in a line: Inhibition of RNA synthesis was measured as the concentration required to cause 50% reduction (in 1h) in 2-[14C]uridine incorporation into acid precipitable material using P388 cells. It is filed as functional. Particulars: Mus musculus, P388, 1 h; read-out: ID50 (the source's name).
The nature of data set [10]: Minimum tolerated dose is the lethal dose for 10% normal mice for deaths during 21 days. It is filed as ADME, organism-based. Particulars: mouse, in vivo. Summed up:
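Tumor-free male BDF1 mice (18–22 g) received a broad dose range ip in 5% dimethyl sulfoxide-saline on days 1, 5 and 9. Deaths were recorded over 21 days. The LD10 (dose killing 10% of animals) was calculated from a plot of log-dose vs. percent mortality.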

Data set [11] is filed under the species Rattus norvegicus. Description: Compound tested for NADPH oxidation in rat hepatic mycrosomal incubation. Format: functional. Summed up: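 Phenobarbital-induced male Sprague-Dawley rat liver microsomes were placed in both cuvettes, without epinephrine. NADPH 0.4 mM was added to the sample side only, and absorbance was read at 340 nm. Percent stimulation = (drug rate − basal)/basal × 100. Values are the average ± standard errors of triplicates.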

Data set [12] in a line: Therapeutic index ([…]) value of the compound. The following applies: read-out: TI. The procedure, abridged:
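MED is the dose giving a 45% increase in life span over control in male BDF1 mice implanted ip with 10^6 P388 cells and treated ip on days 1, 5 and 9. MTD is the 21-day LD10 in tumor-free male BDF1 mice (18–22 g), dosed ip on the same days. Both values come from plotted log-dose response data.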

The species entered for data set [13] is Rattus norvegicus. Description: Compound tested for adrenochrome formation in rat hepatic mycrosomal incubation. It is filed as functional. Summed up: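 Adrenochrome assay for superoxide: epinephrine in 0.01 N HCl plus 300 µg of phenobarbital-induced rat liver microsomes at 37 °C. NADPH 0.4 mM was added to the sample side 1 min later, and the rate was read at 480 nm (ε 4.02 mM−1 cm−1). Drugs were at ≤100 µM, made in 150 mM KCl–50 mM Tris, pH 7.4. Percent stimulation is over basal rate, in triplicate.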

The subject of data set [14] is Mus musculus. The experiment in a line: Antitumor activity against P388 leukemia cells in terms of percentage increase in life span in mice at an optimal dose of 300 ug/kg administered ip. It is filed as functional.
Data set [15] relates to Mus musculus. Description: Antitumor activity against P388 leukemia cells in terms of median survival time of mice at an optimal dose of 600 ug/kg administered ip. Format: functional.
In data set [16] the test system is Mus musculus. Description: In vivo antitumor activity was determined against B16 melanoma mice as number of mice survived after administration of 300 ug/Kg dose of compound; Value represented as no of survivors/ treated = 4/9. Format: functional.
In data set [17] the test system is Mus musculus. Description: Antitumor activity against B16 melanoma in terms of percentage increase in life span in mice at an optimal dose of 300 ug/kg administered ip. It is filed as functional.
Data set [18] concerns Mus musculus. The experiment in a line: In vivo antitumor activity was determined against P388 leukemia mice as number of mice survived after administration of 600 ug/Kg dose of compound; Value represented as no of survivors/ treated = 4/8. Format: functional.
Data set [19] relates to Mus musculus. Description: Antitumor activity against B16 melanoma in terms of median survival time of mice at an optimal dose of 300 ug/kg administered ip. It is filed as functional.
The test system of data set [20] is Mus musculus. Description: Antitumor activity against P388 leukemia cells in terms of percentage increase in life span in mice at an optimal dose of 600 ug/kg administered ip. Format: functional.
Data set [21] has as its system Mus musculus. The experiment in a line: In vivo antitumor activity was determined against P388 leukemia mice as number of mice survived after administration of 375 ug/Kg dose of compound; Value represented as no of survivors/ treated = 4/8. It is filed as functional.
The subject of data set [22] is Mus musculus. Description: Antitumor activity against P388 leukemia cells in terms of median survival time of mice at an optimal dose of 375 ug/kg administered ip. Format: functional.
Data set [23] concerns Mus musculus. The experiment in a line: In vivo antitumor activity was determined against B16 melanoma in mice as number of mice survived after administration of 300 ug/Kg dose of compound; Value represented as no of survivors/ treated = 5/9. It is filed as functional.
The test system of data set [24] is Mus musculus. The experiment in a line: Antitumor activity against P388 leukemia cells in terms of percentage increase in life span in mice at an optimal dose of 375 ug/kg administered ip. It is filed as functional.

Where “and” joins values, the source holds several entries; their conditions need not be identical. Identical values can stand only once.

What is called ILS is how much longer treated animals lived than controls. The low end stands for a small benefit in survival, the high end for a large benefit in survival. As usually defined, the MTD is the largest dose that counted as tolerated. A low value points to a narrow tolerated range. On to `Cc1c2oc3c(C)ccc(C(=O)N[C@@H]4C(=O)N[C@H](C(C)C)C(=O)N5CCC[C@H]5C(=O)NCC(=O)N[C@@H](C(C)C)C(=O)O[C@@H]4C)c3nc-2c(C(=O)N[C@@H]2C(=O)N[C@H](C(C)C)C(=O)N3CCC[C@H]3C(=O)NCC(=O)N[C@@H](C(C)C)C(=O)O[C@@H]2C)c(N)c1=O` [ACTINOMYCITIN], for which the IC50 in data set [1] came out at 1.12 nM; in [8] it was 50 nM; in [9] it was 0.05 nM. Further, the ILS in [2] came out at 48%. Moreover, the figures for the Survivors in [3] and in data set [5] were 0 and 2, respectively. Besides, the figures for the MST in [4] and in data set [7] were 26 days and 43 range, respectively. Besides, the minimal effective dose in [6] amounted to 0.0625 mg/kg. In data set [10], the MTD at 504 h worked out at 0.25 mg/kg. Besides, the NADPH oxidation in data set [11] was 9.11 nM min-1 (mg of protein)-1 and 10.01 nM min-1 (mg of protein)-1. Further, the selectivity ratio in data set [12] turned out to be 4. The adrenochrome formation in data set [13] was 2.11 nM min-1 (mg of protein)-1 and 2.29 nM min-1 (mg of protein)-1. This compound also registered an increase in lifespan (ILS) at 0.3 mg/kg in data set [14] of 136%.
Consider `Cc1c2oc3c(C)c(O)c(N)c(C(=O)N[C@@H]4C(=O)N[C@H](C(C)C)C(=O)N5CCC[C@H]5C(=O)N(C)CC(=O)N(C)[C@@H](C(C)C)C(=O)O[C@@H]4C)c3nc-2c(C(=O)N[C@@H]2C(=O)N[C@H](C(C)C)C(=O)N3CCC[C@H]3C(=O)N(C)CC(=O)N(C)[C@@H](C(C)C)C(=O)O[C@@H]2C)c(N)c1=O`, for which the MST in data set [15] came to 52 days; in [19], 57 days. The Survivors in data set [16] and in data set [18] was 4 throughout. Further, the minimal effective dose in [6] amounted to 0.025 mg/kg. The same compound displayed an increase in life span (ILS) at 0.3 mg/kg in [17] of 96%. The IC50 in data set [8] came to 30 nM. For the same compound, the NADPH oxidation in [11] is reported as 64.3 nM min-1 (mg of protein)-1. Moreover, the adrenochrome formation in data set [13] is on record as 19.3 nM min-1 (mg of protein)-1. Moreover, in data set [20], the increase in life span (ILS) at 0.6 mg/kg was determined as 382%.
For `Cc1c2oc3c(C)c4oc(-c5ccccc5)nc4c(C(=O)N[C@@H]4C(=O)N[C@H](C(C)C)C(=O)N5CCC[C@H]5C(=O)N(C)CC(=O)N(C)[C@@H](C(C)C)C(=O)O[C@@H]4C)c3nc-2c(C(=O)N[C@@H]2C(=O)N[C@H](C(C)C)C(=O)N3CCC[C@H]3C(=O)N(C)CC(=O)N(C)[C@@H](C(C)C)C(=O)O[C@@H]2C)c(N)c1=O`, the Survivors in data set [21] worked out at 4; in data set [23], 5. The MST came out at 52 days in data set [22] and 59 days in data set [19]. In addition, in data set [6], the minimal effective dose is 0.03 mg/kg. In data set [17], the ILS at 0.3 mg/kg is 103%. In addition, in data set [8], the IC50 amounted to 30 nM. In data set [24], the ILS at 0.375 mg/kg came out at 382%.

Values taken from ChEMBL document CHEMBL1123113, “"Reverse" and "symmetrical" analogues of actinomycin D: metabolic activation and in vitro and in vivo tumor growth inhibitory activities” (J Med Chem, 1985).
